Measurements as given in ChEMBL document CHEMBL4680377, “Discovery of a Novel Series of Pyridone-Based EP3 Antagonists for the Treatment of Type 2 Diabetes” (ACS Med Chem Lett, 2021).
In brackets after ≈: the same amount, converted by molar mass.

What was measured:
[1] = biological target: T1, Prostaglandin E2 receptor EP3 subtype (Homo sapiens, UniProt P43115); assay: Antagonist activity at human EP3 expressed in CHO cells assessed as suppression of sulprostone-induced inhibition of forskolin induced cAMP production measured after 30 mins by HTR-FRET assay; format: functional, cell-based
T1 sequence (P43115 whole entry): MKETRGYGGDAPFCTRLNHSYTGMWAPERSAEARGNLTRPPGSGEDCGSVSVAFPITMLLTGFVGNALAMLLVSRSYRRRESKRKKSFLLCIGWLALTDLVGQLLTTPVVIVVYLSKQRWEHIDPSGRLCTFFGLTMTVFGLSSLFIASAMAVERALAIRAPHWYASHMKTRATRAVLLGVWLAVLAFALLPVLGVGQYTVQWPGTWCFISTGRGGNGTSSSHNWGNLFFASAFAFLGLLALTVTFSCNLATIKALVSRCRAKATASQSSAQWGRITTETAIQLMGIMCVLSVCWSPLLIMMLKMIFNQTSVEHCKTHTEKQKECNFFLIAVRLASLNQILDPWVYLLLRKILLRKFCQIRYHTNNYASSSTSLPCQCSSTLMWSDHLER

[2] = biological target: T1, Prostaglandin E2 receptor EP3 subtype; assay: Displacement of [3H]-PGE2 from human EP3 expressed in Chem-1 cell membranes incubated for 2 hrs by TopCount scintillation plate reader analysis; set-up: species or system Membrane
[3] = Kinetic solubility of compound in PBS buffer; format: physicochemical; conditions: read-out: Kinetic_solubility
[4] = Kinetic solubility of compound at pH 2; format: physicochemical; conditions: buffer, read-out: Kinetic_solubility
[5] = Metabolic stability in rat liver microsomes assessed as intrinsic clearance half life; format: ADME, Microsome
[6] = Apparent permeability across apical to basolateral side in dog MDCK cells; format: ADME, cell-based, Canis lupus familiaris
[7] = Metabolic stability in human liver microsomes assessed as intrinsic clearance half life; format: ADME, Microsome
[8] = Cmax in Sprague-Dawley rat at 10 mg/kg, po measured up to 24 hrs by LC-MS/MS analysis; format: ADME, organism-based; set-up: route oral, dose 10 mg/kg, time <=24; conditions: in vivo
Outline: (§1)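 Sprague-Dawley rats, n = 3 per route, sampled over 24 h. Full PK: iv 2 mg/kg in 20% HPbCD with po 10 mg/kg given either in 0.5% HPMC or in 20% HPbCD, depending on study. Fast PK: po only, 10 mg/kg in 0.5% HPMC.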

[9] = Clearance in Sprague-Dawley rat at 2 mg/kg, iv measured up to 24 hrs by LC-MS/MS analysis; format: ADME, organism-based; conditions: in vivo; outline: as §1
[10] = AUClast in Sprague-Dawley rat at 10 mg/kg, po measured up to 24 hrs by LC-MS/MS analysis; format: ADME, organism-based; set-up: route oral, dose 10 mg/kg, time <=24; conditions: in vivo; outline: as §1
[11] = Volume of distribution at steady state in Sprague-Dawley rat at 2 mg/kg, iv measured up to 24 hrs by LC-MS/MS analysis; format: ADME, organism-based; conditions: in vivo, read-out: Vdss; outline: as §1
[12] = Plasma protein binding in rat; format: ADME, cell-free; conditions: read-out: PPB (converted)
[13] = Half life in Sprague-Dawley rat at 10 mg/kg, po measured up to 24 hrs by LC-MS/MS analysis; format: ADME, organism-based; conditions: in vivo; outline: as §1
[14] = Plasma protein binding in human; format: ADME, cell-free; conditions: read-out: PPB (converted)
[15] = Oral bioavailability in Sprague-Dawley rat at 10 mg/kg measured up to 24 hrs by LC-MS/MS analysis; format: ADME, organism-based; conditions: in vivo; outline: as §1
[16] = biological target: T2, Prostaglandin E2 receptor EP3 subtype (Rattus norvegicus, UniProt P34980); assay: Binding affinity to rat EP3
T2 sequence (P34980 whole entry): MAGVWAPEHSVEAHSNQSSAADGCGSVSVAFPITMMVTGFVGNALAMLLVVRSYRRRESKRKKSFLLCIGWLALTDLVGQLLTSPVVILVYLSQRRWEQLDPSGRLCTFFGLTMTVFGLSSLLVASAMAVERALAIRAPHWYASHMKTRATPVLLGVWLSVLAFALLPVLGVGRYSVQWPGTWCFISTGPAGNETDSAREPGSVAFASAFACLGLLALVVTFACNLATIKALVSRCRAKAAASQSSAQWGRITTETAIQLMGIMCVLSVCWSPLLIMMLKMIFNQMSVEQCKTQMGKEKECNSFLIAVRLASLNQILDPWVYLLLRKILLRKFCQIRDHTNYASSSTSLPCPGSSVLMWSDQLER

| SMILES | IC50 [1] | Ki [2] | solubility kinetic [3] | solubility kinetic [4] | half-life [5] | Papp A→B [6] | half-life [7] | further results |
| --- | --- | --- | --- | --- | --- | --- | --- | --- |
| CCn1ncc2c(F)c(-c3ccc(C(/C=C4\OC(=O)NC4=O)(CC)CC)c(=O)[nH]3)ccc21 | > 20000 nM | 1300 nM | – | – | – | – | – | – |
| CC(C)[C@H](C[C@H]1SC(=O)NC1=O)c1ccc(-c2ccc3cccc(F)c3c2)[nH]c1=O (relative stereo) | – | – | 31.2 µM (≈ 13.2 µg/mL) | 4.9 µM (≈ 2.08 µg/mL) | 0.143 h | 17.6 ×10⁻⁶ cm/s | 0.67 h | – |
| CC(C)C(/C=C1\NC(=O)NC1=O)c1ccc(-c2ccc3cccc(F)c3c2)[nH]c1=O (configuration not stated) | – | – | 10.7 µM (≈ 4.34 µg/mL) | 7.5 µM (≈ 3.04 µg/mL) | 1.46 h | 12.3 ×10⁻⁶ cm/s | > 3 h | – |
| CC(C)/C(=C1/SC(=O)NC1=O)c1ccc(-c2ccc3cccc(F)c3c2)[nH]c1=O | – | – | 23.3 µM (≈ 9.52 µg/mL) | 9.2 µM (≈ 3.76 µg/mL) | > 3 h | 22.9 ×10⁻⁶ cm/s | > 3 h | – |
| CC(C)/C(=C1/OC(=O)NC1=O)c1ccc(-c2ccc3cccc(F)c3c2)[nH]c1=O | 1300 nM | 140 nM | – | – | > 3 h | – | > 3 h | – |
| CC(C)C(/C=C1\SC(=O)NC1=O)c1ccc(-c2ccc3cccc(F)c3c2)[nH]c1=O (configuration not stated) | – | – | 25.6 µM (≈ 10.8 µg/mL) | 4.8 µM (≈ 2.03 µg/mL) | 2.62 h | 15.4 ×10⁻⁶ cm/s | > 3 h | – |
| CC(C)C1(c2ccc(-c3ccc4ccccc4c3)[nH]c2=O)OC(O)=NC1=O (configuration not stated) | 68 nM | – | – | – | – | – | – | – |
| CCn1ncc2c(F)cc(-c3ccc(C(/C=C4\OC(=O)NC4=O)(CC)CC)c(=O)[nH]3)cc21 | – | – | 30.8 µM (≈ 13.5 µg/mL) | 21.7 µM (≈ 9.51 µg/mL) | > 3 h | – | > 3 h | Cmax [8]: 8740 ng/mL; clearance [9]: 0.93 mL/min/kg; AUC(0-t) at 24 h [10]: 100 µg·h/mL; Vd [11]: 0.24 L/kg; fraction unbound [12]: 0.0018; half-life [13]: 9.8 h; fraction unbound [14]: 0.0011; bioavailability [15]: 54.9% |
| CCC(/C=C1\OC(=O)NC1=O)(CC)c1ccc(-c2ccc3c(c2)OC(C)(C)CC3)[nH]c1=O | > 20000 nM | 2600 nM | – | – | – | – | – | – |
| CC(C)[C@@H](C[C@H]1SC(=O)NC1=O)c1ccc(-c2ccc3cccc(F)c3c2)[nH]c1=O (relative stereo) | – | – | 23.9 µM (≈ 10.1 µg/mL) | 12.2 µM (≈ 5.18 µg/mL) | 0.77 h | 25.5 ×10⁻⁶ cm/s | 1.24 h | – |
| CC(C)C(c1ccc(-c2ccc3cccc(F)c3c2)[nH]c1=O)C1SC(=O)NC1=O (configuration not stated) | – | – | 20.1 µM (≈ 8.25 µg/mL) | 11.3 µM (≈ 4.64 µg/mL) | 0.76 h | 26.3 ×10⁻⁶ cm/s | 1.87 h | – |
| CCC(/C=C1\OC(=O)NC1=O)(CC)c1ccc(-c2ccc3cc(F)cc(F)c3c2)[nH]c1=O | 45 nM | 28 nM | – | – | > 3 h | – | > 3 h | – |
| CC(C)C(/C=C1\OC(=O)NC1=O)c1ccc(-c2ccc3cccc(F)c3c2)[nH]c1=O (configuration not stated) | – | – | 28 µM (≈ 11.4 µg/mL) | 8 µM (≈ 3.25 µg/mL) | > 3 h | 9.9 ×10⁻⁶ cm/s | > 3 h | Cmax [8]: 24600 ng/mL; Ki [16]: 1 nM; clearance [9]: 1.06 mL/min/kg; AUC(0-t) at 24 h [10]: 159 µg·h/mL; Vd [11]: 0.23 L/kg; fraction unbound [12]: 0.0001; half-life [13]: 4.6 h; fraction unbound [14]: 0.0008; bioavailability [15]: 97.7% |
| CCC(/C=C1\OC(=O)NC1=O)(CC)c1ccc(-c2ccc3c(F)cc(F)cc3c2)[nH]c1=O | – | 290 nM | – | – | – | – | – | – |
| C/C(=C1/OC(=O)NC1=O)C(c1ccc(-c2ccc3cccc(F)c3c2)[nH]c1=O)C(C)C (configuration not stated) | 39 nM | 17 nM | 17.2 µM (≈ 7.23 µg/mL) | 12.7 µM (≈ 5.34 µg/mL) | > 3 h | – | > 3 h | Cmax [8]: 1230 ng/mL; clearance [9]: 15.6 mL/min/kg; AUC(0-t) at 24 h [10]: 12.7 µg·h/mL; Vd [11]: 1.96 L/kg; half-life [13]: 4 h; bioavailability [15]: 118% |
